Test results as given in paper PMC12779259 (Metallomics : integrated biometal science, 2019).
Values after ≈ are worked out from the molar mass of the structure shown.

Experiments:
[1] = test system: S. aureus; test: MIC determination against S. aureus in RPMI; type: cell-based, Staphylococcus aureus; conditions: for ^CuMIC (S. aureus): MIC in 50 μM copper supplemented medium
[2] = test system: THP-1 monocytic cells; test: Toxicity testing on THP-1 monocyte cells; type: cell-based, human; conditions: 24 h
[3] = Toxicity testing on THP-1 monocyte cells; type: cell-based, human; conditions: human, THP-1 monocytic cells
[4] = Determination of binding constants by UV/Vis; conditions: 25 uM HEPES buffer pH 7.2
[5] = test system: S. aureus; test: Time to death assay and bactericidal activity; type: cell-based, Staphylococcus aureus; conditions: for mode of action (bactericidal vs bacteriostatic): CFU
[6] = test system: preformed S. aureus biofilms; test: Biofilm eradication assay; type: cell-based, Staphylococcus aureus; conditions: preformed S. aureus Newman biofilms, 24 hours treatment
[7] = test system: methicillin resistant S. aureus strains; test: MIC against clinically isolated MRSA strains; type: cell-based, Staphylococcus aureus; conditions: 5 clinically isolated MRSA strains, 50 μM Cu
[8] = test system: S. aureus Newman; test: Membrane potential, DiOC2; type: cell-based, Staphylococcus aureus; conditions: within 30 min; 10 μM PZP-915 and/or 50 μM Cu
[9] = test system: S. aureus strain LAC carrying pHluorin; type: cell-based, Staphylococcus aureus; conditions: mildly acidic medium (pH 6.2)
[10] = biological target: T1, GAPDH (Staphylococcus aureus, UniProt Q6GIL8); test: GAPDH activity in lysates of treated bacteria; type: cell-based; conditions: 30 minutes treatment; 50 µM Cu, 10 µM PZP-915, 10 µM 915+50 µM Cu
T1 sequence (Q6GIL8 1-336): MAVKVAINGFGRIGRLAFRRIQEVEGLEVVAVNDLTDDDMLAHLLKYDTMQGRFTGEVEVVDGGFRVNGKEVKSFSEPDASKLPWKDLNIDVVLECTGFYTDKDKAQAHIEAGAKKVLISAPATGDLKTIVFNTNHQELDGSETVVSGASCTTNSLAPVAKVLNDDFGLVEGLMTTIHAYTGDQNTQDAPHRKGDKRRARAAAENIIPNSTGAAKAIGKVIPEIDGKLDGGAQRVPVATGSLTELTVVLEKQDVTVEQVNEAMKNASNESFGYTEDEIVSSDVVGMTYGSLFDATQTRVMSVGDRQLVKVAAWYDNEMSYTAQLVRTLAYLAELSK
Summary of the method: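 After the 30 min treatment, bacteria washed to remove extracellular copper, then lysed. GAPDH activity measured in the lysates.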

## CNC(=S)NN=CC=NNC(=S)NC [GTSM]
[1]
  ^CuMIC (S. aureus): 0.3 µM
[2]; IC90 in the presence of 25 μM copper
  ^CuIC90 (THP1): 0.15 µM
[2]; read-out: IC90 (THP1), 90% inhibition relative to untreated controls, no Cu
  IC90: > 10 µM

## Cc1nn2c(=O)cc(Cc3ccccc3)[nH]c2c1-c1ccc(Cl)cc1 [PZP-915, 5‐benzyl‐3‐(4‐chlorophenyl)‐2‐methyl‐4H,7H‐pyrazolo[1,5‐a]pyrimidin‐7‐one]
[1]; 50 μM Cu, 500 μM BCS
  activity in medium supplemented with both Cu and BCS: about the same as in standard medium
[1]; 50 μM Fe supplemented medium
  effect of Fe on activity: no effect
[1]; 50 μM Zn supplemented medium
  improvement of activity by Zn in comparison to standard medium: 4 fold
[1]; 500 μM BCS, no Cu supplementation
  impact of BCS addition to standard medium on activity: no impact
[1]
  ^CuMIC (S. aureus): 0.6 µM
[1]; Staphylococcus aureus, read-out: MIC (S. aureus)
  MIC: 5 µM (≈ 1.75 µg/mL)
[3]
  IC90 at 24 h: > 40 µM
[4]
  binding constant, 1st order reaction of copper binding: 3.8×10^5 Lmol^−1
  binding constant, 2nd order complex with copper: 6.18 Lmol^−1
  binding constant, 3rd order complex with copper: 47.65 Lmol^−1
[5]; 0.6 µM PZP-915 in the presence of 50 µM Cu
  time to achieve complete inhibition of growth: 2 h
[5]; 24h treatment, 50 μM Cu added, consistent with bactericidal activity
  recoverable viable bacteria: no viable cells could be recovered
[5]; 24h treatment, presence of 50 μM Zn
  mode of action (bactericidal vs bacteriostatic): bacteriostatic
[5]; 24h treatment, standard medium, absence of Cu
  mode of action (bactericidal vs bacteriostatic): bacteriostatic
[5]; dose-matrix, 0.6 µM PZP-915
  Cu concentration required to display similar potency: 50 µM
[5]; dose-matrix, 10 µM PZP-915
  Cu concentration required to exert potent antibacterial properties: 1.25 µM
[6]
  concentration for complete eradication of S. aureus in biofilms: 0.6 µM
[7]
  MIC against MRSA strains in comparison to S. aureus Newman: no difference
[8]
  effect on membrane potential (DiOC2(3) red/green ratio): decreased the membrane potential, although to a much lesser extent
[9]
  change of intracellular pH: no or only a minor impact
[10]
  GAPDH activity in cell lysates: did not alter GAPDH activity

## Carbonyl cyanide m-chlorophenyl hydrazine [CCCP, reference compound]
[9]
  change of intracellular pH: almost instantaneous pH drop

## Iron
[1]; metal alone
  concentration up to which no toxicity to S. aureus was observed: > 3.2 mM
